Assay results as given in ChEMBL document CHEMBL1687805, “Colistin resistance in Acinetobacter baumannii is mediated by complete loss of lipopolysaccharide production” (2010).
≈ marks a conversion by molar mass, not a printed value.

Experiments:
Format in all cases: functional
[1] = test system: Acinetobacter baumannii; assay: Antibacterial activity against colistin-resistant Acinetobacter baumannii ATCC 19606R harboring pAL840 plasmid encoding intact lpxA gene by broth microdilution method
Outline: (§1)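 Broth microdilution MIC in cation-adjusted Mueller-Hinton broth following the CLSI protocol, read in μg/ml. Strains were kept on Mueller-Hinton agar and cultured at 37°C. 19606R was selected directly on 10 μg/ml colistin and maintained with it. The pWH1266 or pAL840 transformants of 19606R were introduced by electroporation and selected on 100 μg/ml ampicillin.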

[2] = test system: Acinetobacter baumannii; assay: Antibacterial activity against colistin-resistant Acinetobacter baumannii ATCC 19606R exhibiting complete loss of lipopolysaccharide production by broth microdilution method; outline: as §1
[3] = test system: Acinetobacter baumannii; assay: Antibacterial activity against Acinetobacter baumannii ATCC 19606 by broth microdilution method; outline: as §1
[4] = test system: Acinetobacter baumannii; assay: Antibacterial activity against colistin-resistant Acinetobacter baumannii ATCC 19606R harboring empty plasmid pWH1266 by broth microdilution method; outline: as §1

Molecule | MIC [1] [µg/mL] | MIC [2] [µg/mL] | MIC [3] [µg/mL] | MIC [4] [µg/mL]
POLYMYXIN B | 0.5 | > 128 | 0.5 | > 128
CC[C@H]1OC(=O)[C@H](C)[C@@H](O[C@H]2C[C@@](C)(OC)[C@@H](O)[C@H](C)O2)[C@H](C)[C@@H](O[C@@H]2O[C@H](C)C[C@H](N(C)C)[C@H]2O)[C@](C)(O)C[C@@H](C)CN(C)[C@H](C)[C@@H](O)[C@]1(C)O [AZITHROMYCIN] | 64 (≈ 85.4 µM) | 2 (≈ 2.67 µM) | 64 (≈ 85.4 µM) | 2 (≈ 2.67 µM)
CO/N=C(\C(=O)N[C@@H]1C(=O)N2C(C(=O)[O-])=C(C[N+]3(C)CCCC3)CS[C@H]12)c1csc(N)n1 | 16 (≈ 33.3 µM) | 0.125 (≈ 0.26 µM) | 16 (≈ 33.3 µM) | 0.125 (≈ 0.26 µM)
